Reference: ChEMBL document CHEMBL2163332 (J Med Chem, 2012)
pEC50, pIC50, pKi: −log10 of the molar value. Activity calls are given as the source filed them. No cut-off for these calls is given here.

Key:
Mu-type opioid receptor [1] = target: T1, Mu-type opioid receptor (Homo sapiens, UniProt P35372); test: Agonist activity at mu opioid receptor expressed in HEK293 cells assessed as inhibition of forskolin-induced cAMP accumulation after 30 mins by liquid scintillation counter; type: functional, cell-based
T1 sequence (P35372 whole entry): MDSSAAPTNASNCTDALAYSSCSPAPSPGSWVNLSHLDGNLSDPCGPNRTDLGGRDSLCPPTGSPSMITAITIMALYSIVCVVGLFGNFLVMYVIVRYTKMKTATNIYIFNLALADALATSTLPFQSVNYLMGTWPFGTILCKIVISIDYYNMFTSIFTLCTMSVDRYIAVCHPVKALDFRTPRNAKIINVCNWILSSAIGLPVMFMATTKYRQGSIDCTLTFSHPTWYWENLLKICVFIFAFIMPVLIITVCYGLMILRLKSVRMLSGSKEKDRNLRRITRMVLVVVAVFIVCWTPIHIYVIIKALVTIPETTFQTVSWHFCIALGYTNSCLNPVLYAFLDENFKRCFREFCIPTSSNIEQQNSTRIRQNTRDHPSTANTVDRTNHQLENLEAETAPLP

[2] = target: Delta-type opioid receptor (Homo sapiens, UniProt P41143); test: Displacement of [3H]DPDPE from Myc-tagged delta opioid receptor expressed in HEK293 cells after 60 mins by liquid scintillation counter; type: cell-based
Sequence of Delta-type opioid receptor (Homo sapiens, UniProt P41143) (P41143 whole entry): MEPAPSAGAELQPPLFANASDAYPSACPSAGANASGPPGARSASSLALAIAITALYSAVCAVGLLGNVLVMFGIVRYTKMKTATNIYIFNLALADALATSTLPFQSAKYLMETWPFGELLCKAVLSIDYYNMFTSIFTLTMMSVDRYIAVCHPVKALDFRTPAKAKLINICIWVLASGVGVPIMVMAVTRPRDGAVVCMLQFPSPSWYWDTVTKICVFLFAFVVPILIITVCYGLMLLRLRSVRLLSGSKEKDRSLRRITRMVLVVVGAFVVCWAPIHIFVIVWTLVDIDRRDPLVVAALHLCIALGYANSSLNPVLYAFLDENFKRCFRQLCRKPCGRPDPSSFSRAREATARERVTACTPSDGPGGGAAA

[3] = target: Delta-type opioid receptor (Mus musculus) (UniProt P32300); test: Agonist activity at delta opioid receptor in Kunming mouse vas deferens assessed as inhibition of electrically-stimulated muscle contraction in presence of delta opioid receptor antagonist naltrindole; type: functional, tissue-based
Sequence of Delta-type opioid receptor (Mus musculus) (P32300 whole entry): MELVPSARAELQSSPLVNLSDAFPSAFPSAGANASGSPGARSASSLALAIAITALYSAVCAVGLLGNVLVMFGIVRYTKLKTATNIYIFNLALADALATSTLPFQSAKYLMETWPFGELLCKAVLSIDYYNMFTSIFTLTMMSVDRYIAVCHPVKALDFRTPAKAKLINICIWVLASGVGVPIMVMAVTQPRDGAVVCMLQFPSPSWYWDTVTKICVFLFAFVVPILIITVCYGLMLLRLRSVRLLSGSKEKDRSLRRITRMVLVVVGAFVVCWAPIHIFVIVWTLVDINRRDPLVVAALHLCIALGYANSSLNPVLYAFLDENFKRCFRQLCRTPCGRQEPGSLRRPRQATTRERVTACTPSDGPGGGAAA

[4] = target: Delta-type opioid receptor (Mus musculus, UniProt P32300); test: Agonist activity at delta opioid receptor in Kunming mouse vas deferens assessed as inhibition of electrically-stimulated muscle contraction; type: functional, tissue-based
Sequence of Delta-type opioid receptor (Mus musculus, UniProt P32300) (P32300 whole entry): as above

[5] = Selectivity ratio of Ki for Myc-tagged delta opioid receptor to Ki for FLAG-tagged mu opioid receptor
Mu-type opioid receptor [6] = target: T1, Mu-type opioid receptor; test: Displacement of [3H]DAMGO from FLAG-tagged mu opioid receptor expressed in HEK293 cells after 60 mins by liquid scintillation counter; type: cell-based
Mus musculus [7] = test: Antinociceptive activity in icv dosed Kunming mouse assessed as inhibition of heat-induced tail flick after 5 to 60 mins; type: functional; conditions: for ED50: central
Outline: (§1)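 Male Kunming mice (18−22 g), peptide or saline given icv; tail immersed in 50 ± 0.2 °C water and withdrawal latency recorded; only mice with baseline latency about 3−5 s used. Readings at 5, 10, 15, 20, 30, 40, 50 and 60 min post-injection; 10−15 mice per group. Naloxone 2 mg/kg ip 10 min before icv dosing for antagonism. ED50 with 95% confidence limits by graded dose−response.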

Mu-type opioid receptor [8] = target: Mu-type opioid receptor (Cavia porcellus, UniProt P97266); test: Agonist activity at mu opioid receptor in guinea pig ileum assessed as inhibition of electrically-stimulated muscle contraction; type: functional, tissue-based
Sequence of Mu-type opioid receptor (Cavia porcellus, UniProt P97266) (P97266 whole entry): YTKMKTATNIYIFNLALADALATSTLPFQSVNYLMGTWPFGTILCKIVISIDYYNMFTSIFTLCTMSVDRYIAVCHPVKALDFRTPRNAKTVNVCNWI

Mu-type opioid receptor [9] = target: T1, Mu-type opioid receptor; test: Agonist activity at mu opioid receptor expressed in HEK293 cells assessed as inhibition of forskolin-induced cAMP accumulation after 30 mins by liquid scintillation counter relative to control; type: functional, cell-based
Outline: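 MOR-expressing HEK293 cells seeded at 80% confluence the day before, washed with serum-free medium, preincubated 10 min at 37 °C with 1 mM IBMX, then peptide (5 × 10−11 to 5 × 10−5 M) with 50 μM forskolin added for 30 min at 37 °C. Lysis in 0.2 N HCl, neutralisation, cAMP measured by competition with [3H]cAMP for PKA (≥2 h, 4 °C) and charcoal separation; scintillation counting.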

Mu-type opioid receptor [10] = target: T1, Mu-type opioid receptor; test: Agonist activity at human FLAG-tagged mu opioid receptor expressed in HEK293 cells assessed as induction of ERK1/2 phosphorylation at 1 pM after 10 mins by Western blot analysis; type: functional, cell-based
Outline: (§2)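 Stable HEK293 line with FLAG-tagged MOR, in 12-well plates and serum-starved 16 h, then exposed to peptide at various concentrations for 10 min at 37 °C. Lysis in RIPA with 10 μM PMSF and phosphatase inhibitors. 20 μg protein run on 10% SDS-PAGE, blotted to PVDF and probed for phospho-ERK1/2 (Thr202/Tyr204) and total ERK1/2 (1:1000), ECL detection; at least three independent experiments.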

Mus musculus [11] = test: Antinociceptive activity in Kunming mouse assessed as inhibition of heat-induced tail flick at 0.67 to 20 nmol/kg, icv; type: functional, organism-based; conditions: TDE = time-dependent effect; outline: as §1
[12] = Half life in mouse brain homogenates; type: ADME, tissue-based; conditions: brain homogenate
Outline: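 Peptide incubated at 37 °C in twice-washed 15% mouse brain membrane homogenate, final protein 2.1 mg/mL in 50 mM Tris, pH 7.4. Aliquots centrifuged 13000g, 15 min, 4 °C, filtered 0.22 μm and analysed by C18 RP-HPLC (acetonitrile/water, 0.05% TFA). Half-life from pseudo-first-order disappearance kinetics; at least three experiments.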

Mus musculus [13] = test: Antinociceptive activity in naloxone treated Kunming mouse assessed as inhibition of heat-induced tail flick at 20 nmol/kg, icv after 10 mins post naloxone treatment; type: functional, organism-based; outline: as §1
Mu-type opioid receptor [14] = target: T1, Mu-type opioid receptor; test: Agonist activity at human FLAG-tagged mu opioid receptor expressed in HEK293 cells assessed as induction of ERK1/2 phosphorylation at 10 nM after 10 mins by Western blot analysis; type: functional, cell-based; outline: as §2
Mu-type opioid receptor [15] = target: T1, Mu-type opioid receptor; test: Agonist activity at human FLAG-tagged mu opioid receptor expressed in HEK293 cells assessed as induction of ERK1/2 phosphorylation after 10 mins by Western blot analysis; type: functional, cell-based; outline: as §2

Row | SMILES | pEC50 (Mu-type opioid receptor [1]) | inhibition (Mu-type opioid receptor [1]) | pKi [2] | inhibition [3] | pIC50 [4] | Ratio Ki [5] | pKi (Mu-type opioid receptor [6]) | inhibition (Mus musculus [7]) | pIC50 (Mu-type opioid receptor [8]) | Emax (Mu-type opioid receptor [9]) [%] | Activity (Mu-type opioid receptor [10]) | inhibition (Mus musculus [11]) | half-life [12] [h] | inhibition (Mus musculus [13]) | Activity (Mu-type opioid receptor [14]) | ED50 (Mus musculus [7]) [µmol/kg] | Activity (Mu-type opioid receptor [15])
1 | C=C(C(N)=O)[C@@H](NC(=O)[C@H](Cc1c[nH]c2ccccc12)NC(=O)[C@@H]1CCCN1C(=O)[C@@H](N)Cc1ccc(O)cc1)c1ccc(F)cc1 | 8.13 | Dose-dependent effect | 4.77 | inactive | 6.89 | 1240 | 7.86 | Dose-dependent effect | 7.50 | 81.5 | – | – | – | – | – | – | –
2 | C=C(C(N)=O)[C@@H](NC(=O)[C@H](Cc1c[nH]c2ccccc12)NC(=O)[C@@H]1CCCN1C(=O)[C@@H](N)Cc1ccc(O)cc1)c1ccccc1Cl | 9.08 | Dose-dependent effect | 4.83 | inactive | 6.44 | 2720 | 8.26 | – | 7.78 | 82.6 | – | – | – | – | – | – | –
3 | C=C(C(N)=O)[C@@H](NC(=O)[C@H](Cc1c[nH]c2ccccc12)NC(=O)[C@@H]1CCCN1C(=O)[C@@H](N)Cc1ccc(O)cc1)c1ccc2ccccc2c1 | 7.15 | Dose-dependent effect | 4.07 | inactive | 6.85 | 3100 | 7.56 | – | 7.74 | 67.5 | – | – | – | – | – | – | –
4 | C=C(C(N)=O)[C@@H](NC(=O)[C@H](Cc1c[nH]c2ccccc12)NC(=O)[C@@H]1CCCN1C(=O)[C@@H](N)Cc1ccc(O)cc1)c1ccc(Cl)cc1 | 7.92 | Dose-dependent effect | 4.97 | inactive | 7.44 | 1520 | 8.15 | Dose-dependent effect | 7.82 | 85.6 | – | – | – | – | – | – | –
5 | C=C(C(N)=O)[C@@H](NC(=O)[C@H](Cc1c[nH]c2ccccc12)NC(=O)[C@@H]1CCCN1C(=O)[C@@H](N)Cc1ccc(O)cc1)c1ccc2c(c1)OCO2 | 7.97 | Dose-dependent effect | 4.73 | inactive | 6.36 | 2420 | 8.11 | – | 7.84 | 83.9 | – | – | – | – | – | – | –
6 | C=C(C(=O)N[C@@H](Cc1ccccc1)C(N)=O)[C@@H](NC(=O)[C@@H]1CCCN1C(=O)[C@@H](N)Cc1ccc(O)cc1)c1ccccc1 | 7.44 | Dose-dependent effect | 4.23 | inactive | < 5.00 | 576 | 6.99 | Dose-dependent effect | 7.68 | 70.8 | – | – | – | – | – | – | –
7 | C=C(C(N)=O)[C@@H](NC(=O)[C@H](Cc1c[nH]c2ccccc12)NC(=O)[C@@H]1CCCN1C(=O)[C@@H](N)Cc1ccc(O)cc1)c1ccoc1 | 10.47 | Dose-dependent effect | 4.29 | inactive | 7.99 | 186000 | 9.56 | Dose-dependent effect | 8.40 | 98.7 | Active | tde | 1.47 | inactive | Active | 0.00155 | Dose-dependent effect
8 | NC(=O)[C@H](Cc1ccccc1)NC(=O)[C@H](Cc1ccccc1)NC(=O)[C@@H]1CCCN1C(=O)[C@@H](N)Cc1ccc(O)cc1 | – | – | – | inactive | – | – | – | – | – | 82.8 | – | – | – | – | – | – | –
9 | C=C(C(N)=O)[C@@H](NC(=O)C(=C)[C@@H](NC(=O)[C@@H]1CCCN1C(=O)[C@@H](N)Cc1ccc(O)cc1)c1ccccc1)c1ccccc1 | 7.35 | Dose-dependent effect | 4.96 | inactive | 6.78 | 699 | 7.80 | Dose-dependent effect | 7.42 | 60.3 | – | – | – | – | – | – | –
10 | C=C(C(N)=O)[C@@H](NC(=O)[C@H](Cc1c[nH]c2ccccc12)NC(=O)[C@@H]1CCCN1C(=O)[C@@H](N)Cc1ccc(O)cc1)c1ccco1 | 10.48 | Dose-dependent effect | 4.30 | inactive | 7.80 | 226000 | 9.66 | Dose-dependent effect | 8.53 | 97.1 | Active | tde | 1.43 | inactive | Active | 0.00142 | Dose-dependent effect
11 | C=C(C(N)=O)[C@@H](NC(=O)[C@H](Cc1c[nH]c2ccccc12)NC(=O)[C@@H]1CCCN1C(=O)[C@@H](N)Cc1ccc(O)cc1)c1cccc2ccccc12 | 7.14 | Dose-dependent effect | 4.07 | inactive | 7.07 | 3260 | 7.59 | – | 7.47 | 71 | – | – | – | – | – | – | –
12 | C=C(C(N)=O)[C@@H](NC(=O)[C@H](Cc1c[nH]c2ccccc12)NC(=O)[C@@H]1CCCN1C(=O)[C@@H](N)Cc1ccc(O)cc1)c1ccccc1 | 9.80 | Dose-dependent effect | 4.25 | inactive | 8.12 | 105000 | 9.27 | Dose-dependent effect | 8.17 | 97.9 | Active | tde | 1.04 | inactive | Active | 0.00233 | Dose-dependent effect
13 | C=C(C(N)=O)[C@@H](NC(=O)[C@H](Cc1c[nH]c2ccccc12)NC(=O)[C@@H]1CCCN1C(=O)[C@@H](N)Cc1ccc(O)cc1)c1cccc(Cl)c1 | 9.14 | Dose-dependent effect | 5.24 | inactive | 7.16 | 1670 | 8.46 | Dose-dependent effect | 8.12 | 92.5 | – | tde | 1.5 | inactive | – | 0.00928 | –
14 | C=C(C(N)=O)[C@@H](NC(=O)[C@H](Cc1c[nH]c2ccccc12)NC(=O)[C@@H]1CCCN1C(=O)[C@@H](N)Cc1ccc(O)cc1)c1ccc(OC)cc1 | 7.96 | Dose-dependent effect | 4.99 | inactive | 6.52 | 2110 | 8.32 | – | 7.07 | 85.6 | – | – | – | – | – | – | –
15 | NC(=O)[C@H](Cc1ccccc1)NC(=O)[C@H](Cc1c[nH]c2ccccc12)NC(=O)[C@@H]1CCCN1C(=O)[C@@H](N)Cc1ccc(O)cc1 | – | – | – | inactive | – | – | – | – | – | – | – | – | – | – | – | – | –
